Experimental data as given in ChEMBL document CHEMBL1142229, “Docosahexaenoic acid alters bilayer elastic properties” (Proc Natl Acad Sci U S A, 2007).
Activity calls are given as the source filed them. The rule behind the calls is not given here.

Legend:
[1] = Partition coefficient (x10-4) across dieicosenoyl-phosphatidylcholine bilayer; assay type: ADME; conditions: lipid bilayer/electrolyte
How it was run: (§1)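 Lipid/electrolyte partition coefficient measured with ADIFAB (0.2 μM) in 1 M NaCl, 10 mM Hepes, pH 7.0 at 25 ± 1°C. Extruded vesicles at ≈100 μM phospholipid; total fatty acid raised stepwise over 3–30 μM, 3–5 min equilibration per step. Emission read at 432 and 505 nm (excitation 386 nm), corrected for cuvette binding. Kp from free vs total FA and Vm/Va; triplicate, averaged over concentrations.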

[2] = Partition coefficient (x10-4) across dioleoylphosphatidylcholine bilayer; assay type: ADME; conditions: lipid bilayer/electrolyte; how it was run: as §1
[3] = Activity at gramicidin channel 13 assessed as increase in single channel current at 10 uM in presence of cholesterol
How it was run: (§2)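 Planar bilayers of DC18:1PC (20 mg/ml in n-decane) across a ≈1.6 mm hole in a Teflon partition, in 1 M NaCl, 10 mM Hepes, pH 7.0. Opposite-helix-sense gA analogue pairs, gA(13) and AgA(15). Fatty acid added to both sides from ethanolic stock with NaOH and BHT, stirred 5 min, equilibrated 10 min. Single-channel currents and lifetimes recorded before and after addition. Where stated, cholesterol:DC18:1PC molar ratio 1:1.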

[4] = Activity at gramicidin A negative channel 15 assessed as increase in single channel current; how it was run: as §2
[5] = Activity at gramicidin channel 13 assessed as increase in single channel current at 10 uM; how it was run: as §2
[6] = Activity at gramicidin channel 13 assessed as increase in single channel current; how it was run: as §2
[7] = Effect on gramicidin channel 13 activity; how it was run: as §2
[8] = Partition coefficient (x10-4) across dioleoylphosphatidylcholine bilayer in presence of cholesterol; assay type: ADME; conditions: lipid bilayer/electrolyte; how it was run: as §1

Compound: CCCCCCCC/C=C\CCCCCCCC(=O)O [OLEIC ACID]
- Partition coefficient [1]: 246
- Partition coefficient [2]: 254
- Activity [3]: 15%
- Activity [4]: inactive
- Activity [5]: 5%
- Activity [6]: inactive
- Activity [7]: inactive

Compound: CC/C=C\C/C=C\C/C=C\C/C=C\C/C=C\C/C=C\CCC(=O)O [DOCONEXENT]
- Partition coefficient [1]: 20
- Partition coefficient [2]: 20
- Activity [3]: 65%
- Activity [4]: Active
- Partition coefficient [8]: 19
- Activity [5]: 15%
- Activity [6]: Active
- Activity [7]: Active
